Series [1] in a line: Stability of compound in mini gut model assessed as half life by LC-MS analysis. The series is classed as ADME, tissue-based. In a few lines:
(§1)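 Compound 20 μM (DMSO vehicle, final 0.22%) incubated anaerobically at 37 °C in mGAM inoculated with donor 1 fecal slurry (1:10 slurry, 50 μL into 450 μL) and in bacteria-free mGAM as reference, up to 24 h, triplicate. Samples mixed with 3 volumes cold acetonitrile, centrifuged 21,100g 15 min 4 °C; supernatant analysed by LC–MS (45 °C, 0.45 mL/min) for remaining parent drug.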

Series [2] in a line: Stability in human gut microbes assessed as half life by LC-MS analysis. It counts as ADME. In a few lines: as §1
The nature of series [3]: Drug metabolism in mini gut model assessed as metabolite formation by LC-MS/MS analysis. The series is classed as ADME, tissue-based. In a few lines: (§2)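 Anaerobic mini gut model: stool homogenized in pre-reduced mGAM (10 mL/g), settled 5 min, 50 μL slurry into 450 μL mGAM; compound 20 μM in DMSO (final DMSO 0.22%); 37 °C, 5% H₂/10% CO₂/85% N₂, up to 24 h; donor 1; triplicate. Supernatant acetonitrile-precipitated (1:3), LC–MS at 45 °C, 0.45 mL/min; metabolites analysed versus feces-free reference incubation in mGAM.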

A short description of series [4]: Drug metabolism in human gut microbes assessed as metabolite formation by LC-MS/MS analysis. The series is classed as ADME. The method in brief: as §2
Series [5] can be described thus: Stability of compound in mini gut model at 24 hrs by LC-MS analysis. The series is classed as ADME, tissue-based. In a few lines:
as §1

Some results are limits rather than exact numbers.

Turning to `N[C@@H](Cc1ccc(O)c(O)c1)C(=O)O` [LEVODOPA], the half-life in series [1] and in series [2] was 30 h throughout. In addition, the figures for the Drug metabolism result in series [3] and in series [4] were “Metabolite_Notdetected” and “Metabolite_Detected”, respectively.
With `CCCCNc1ccc(C(=O)OCCOCCOCCOCCOCCOCCOCCOCCOCCOC)cc1` [BENZONATATE], the half-life in series [1] and in series [2] was over 48 h each time. Moreover, the Drug metabolism entry in series [3] and in series [4] was “Metabolite_Notdetected” each time.
Consider `C1N2CN3CN1CN(C2)C3` [METHENAMINE], for which the half-life in series [1] and in series [2] was 10 h in each case. Further, the Drug metabolism result in series [3] is “Metabolite_Notdetected”; in series [4], “Metabolite_Detected”.
As to `O=C([O-])[C@H]1/C(=C/CO)O[C@@H]2CC(=O)N21.[K+]` [CLAVULANATE POTASSIUM], the Drug metabolism result in series [3] and in series [4] was “Metabolite_Notdetected” in each case. Also, the Stability result in series [5] is listed as “Unstable”.
As for `O=S(=O)([O-])CCS.[Na+]` [MESNA], the Drug metabolism result in series [3] and in series [4] was “Metabolite_Detected” in each case. Also, the Stability entry in series [5] is recorded as “Unstable”.
Take `CCCc1nc(C(C)(C)O)c(C(=O)OCc2oc(=O)oc2C)n1Cc1ccc(-c2ccccc2-c2nnn[nH]2)cc1` [OLMESARTAN MEDOXOMIL]: the Drug metabolism entry in series [3] and in series [4] was “Metabolite_Detected” throughout. Besides, in series [5], the Stability result was “Unstable”.
Take `NS(=O)(=O)c1cc2c(cc1Cl)NCNS2(=O)=O` [HYDROCHLOROTHIAZIDE]: the half-life in series [1] and in series [2] was over 48 h throughout. The Drug metabolism entry in series [3] and in series [4] was “Metabolite_Notdetected” in each case.
For `COC1=C(OC)C(=O)C(CCCCCCCCCCO)=C(C)C1=O` [IDEBENONE], the Drug metabolism entry in series [3] is on record as “Metabolite_Notdetected”; in series [4], “Metabolite_Detected”.
The like results for `CCN(CC)C(=O)/C(C#N)=C/c1cc(O)c(O)c([N+](=O)[O-])c1` [ENTACAPONE] were, in that order, “Metabolite_Notdetected” and “Metabolite_Detected”.
`Cl.Oc1noc2c1CCNC2`: the Drug metabolism entry in series [3] and in series [4] was “Metabolite_Notdetected” throughout. For the same molecule, the Stability entry in series [5] was “Unstable”.

The values are drawn from ChEMBL document CHEMBL5029186, “Searching for New Microbiome-Targeted Therapeutics through a Drug Repurposing Approach” (J Med Chem, 2021).
